The target of one test is D(3) dopamine receptor (Homo sapiens, UniProt P35462). Description: Displacement of [3H]spiperone from human D3 receptor expressed in CHO-K1 cells by radioligand competitive binding analysis. It counts as cell-based.
For test [1], the target named is T1, D(2) dopamine receptor (Homo sapiens, UniProt P14416). Description: Agonist activity at human D2S receptor expressed in CHOK1 cells assessed as inhibition of forskolin induced cAMP production by measuring Emax for cAMP accumulation at 10 uM preincubated for 10 mins followed by forskolin addition and measured after 5 mins by HTRF assay relative to quinpirole (reference value: 98.8 +/- 0.6%). It counts as functional, cell-based. Put shortly: (§1)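 CHO-K1 cells stably transfected with human D2S cDNA, kept in 500 μg/mL G418. Cells in stimulation buffer with 500 μM IBMX took compound for 10 min at 37 °C, then forskolin (10 μM) for 5 min. Intracellular cAMP read by HTRF. Efficacy is percent of maximal quinpirole response. Basal cAMP from wells lacking compound, quinpirole and forskolin. n = 3−4 independent experiments in triplicate, mean SEM.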

Test [2] has as its target T1, D(2) dopamine receptor. Nature of the test: Agonist activity at human D2S receptor expressed in CHOK1 cells assessed as inhibition of forskolin induced cAMP production by measuring Emax for cAMP accumulation at 100 uM preincubated for 10 mins followed by forskolin addition and measured after 5 mins by HTRF assay relative to quinpirole. Type of test: functional, cell-based. In outline: as §1

A short description of test [3]: Displacement of [3H]spiperone from human D4.2 receptor expressed in CHO-K1 cells by radioligand competitive binding analysis. Type of test: cell-based. Put shortly: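 Competition for [3H]-spiperone on membranes from CHO-K1 cells stably expressing human D4.2 receptor, with nonspecific binding set by 25 μM haloperidol. Six concentrations run, from 1 nM to 100 μM or 0.1 nM to 10 μM. Curves fitted to a single-site model, and Ki derived using radioligand concentration and Kd from saturation binding. Clozapine reference. n = 2, mean SEM.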

The next test has as its system CHO-K1. Description: Displacement of [3H]spiperone from human D4.2 receptor expressed in CHO-K1 cells at 10 uM by radioligand competitive binding analysis relative to control. It counts as cell-based. In outline: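 Membranes from CHO-K1 cells stably expressing human D4.2 receptor. Radioligand [3H]-spiperone. Nonspecific binding defined with 25 μM haloperidol. […] Clozapine served as reference competitor. n = 2, mean SEM.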

The target of test [4] is T1, D(2) dopamine receptor. Description: Agonist activity at human D2S receptor expressed in CHOK1 cells assessed as inhibition of forskolin induced cAMP production preincubated for 10 mins followed by forskolin addition and measured after 5 mins by HTRF assay relative to control. Type of test: functional, cell-based.
The target of test [5] is T1, D(2) dopamine receptor. Description: Agonist activity at human D2S receptor expressed in CHOK1 cells assessed as inhibition of forskolin induced cAMP production at 10 uM preincubated for 10 mins followed by forskolin addition and measured after 5 mins in presence of low concentration of quinpirole by HTRF assay. Type of test: functional, cell-based. In outline:
(§2)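 CHO-K1 cells stably transfected with human D2S (short isoform) cDNA. Test compound (10 μM) was added at the same time as quinpirole (10 pM to 100 μM). Cells were in stimulation buffer with 500 μM IBMX for 10 min at 37 °C, then 10 μM forskolin for 5 min. cAMP was read by HTRF, with basal wells lacking all additions. n = 3−4 independent experiments, in triplicate.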

In test [6] the target is T1, D(2) dopamine receptor. Nature of the test: Displacement of [3H]spiperone from human D2S receptor expressed in CHO-K1 cells by radioligand competitive binding analysis. Type of test: cell-based.
Test [7] concerns the target T1, D(2) dopamine receptor. Description: Antagonist activity at human D2S receptor expressed in CHOK1 cells assessed as suppression of quinpirole-induced inhibition of forskolin induced cAMP production at 10 uM preincubated for 10 mins followed by forskolin addition and measured after 5 mins in presence of 100 nM quinpirole by HTRF assay relative to quinpirole EC50. Type of test: functional, cell-based. In outline:
as §2

Structures are written as SMILES. Active and inactive are the calls of the source. The rule behind the calls is not given here.

Sequence of D(3) dopamine receptor (P35462 whole entry): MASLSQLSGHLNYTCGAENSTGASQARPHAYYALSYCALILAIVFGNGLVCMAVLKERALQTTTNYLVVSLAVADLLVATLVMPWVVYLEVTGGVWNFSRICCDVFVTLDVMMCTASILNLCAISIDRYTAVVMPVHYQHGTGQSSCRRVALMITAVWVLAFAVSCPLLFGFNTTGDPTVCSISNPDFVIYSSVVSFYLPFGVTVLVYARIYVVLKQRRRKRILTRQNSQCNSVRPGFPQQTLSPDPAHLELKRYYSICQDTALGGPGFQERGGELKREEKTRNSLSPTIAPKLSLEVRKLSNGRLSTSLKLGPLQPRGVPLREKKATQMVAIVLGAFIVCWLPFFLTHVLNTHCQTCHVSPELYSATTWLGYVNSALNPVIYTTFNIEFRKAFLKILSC
T1 sequence (P14416 whole entry): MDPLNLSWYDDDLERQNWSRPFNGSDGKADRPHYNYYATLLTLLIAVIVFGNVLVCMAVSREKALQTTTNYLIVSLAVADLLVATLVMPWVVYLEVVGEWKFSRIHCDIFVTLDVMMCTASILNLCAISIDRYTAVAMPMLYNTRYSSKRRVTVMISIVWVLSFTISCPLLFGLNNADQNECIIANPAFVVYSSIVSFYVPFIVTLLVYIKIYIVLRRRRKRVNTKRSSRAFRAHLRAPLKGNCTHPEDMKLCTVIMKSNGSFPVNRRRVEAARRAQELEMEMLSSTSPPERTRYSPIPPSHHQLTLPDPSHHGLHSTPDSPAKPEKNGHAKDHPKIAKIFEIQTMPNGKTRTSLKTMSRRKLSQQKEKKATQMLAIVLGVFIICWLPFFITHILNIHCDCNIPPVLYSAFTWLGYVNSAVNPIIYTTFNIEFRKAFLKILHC

For `CN1CCc2cc(O)c(O)c3c2C1Cc1ccccc1-3` (stereo not drawn), the Activity result (at D(3) dopamine receptor; in [3]) was “Dose-dependent effect” each time. Besides, the Ki on D(3) dopamine receptor amounted to 0.838 µM; in test [3], 0.551 µM. Further, the values for the Emax on D(2) dopamine receptor [1] and on D(2) dopamine receptor [2] were 50.7% and 92.7%, respectively. This compound gave a pKi in [3] of 6.26. Besides, the inhibition in the test on CHO-K1 turned out to be 73%.
In [3], `CN1CCN(C2=Nc3cc(Cl)ccc3Nc3ccccc32)CC1` [CLOZAPINE] registered a Ki of 0.0569 µM and a pKi of 7.25. Besides, the inhibition in the test on CHO-K1 worked out at 96%.
`CN1CCc2cc(O)c(O)cc2C1Cc1ccccc1Br` (stereo not drawn): the Activity result (on D(3) dopamine receptor; in test [3]) was “Dose-dependent effect” each time. Further, the Ki amounted to 0.197 µM on D(3) dopamine receptor, 0.0138 µM in [3] and 0.286 µM on D(2) dopamine receptor [6]. Further, the values for the Emax at D(2) dopamine receptor [1] and on D(2) dopamine receptor [2] were 31.9% and 48.4%, respectively. The EC50 at D(2) dopamine receptor [4] worked out at 2.95 µM. Besides, the outcome at D(2) dopamine receptor [5] was Active. For the same compound, the pKi in [3] stood at 7.86. The compound further showed an inhibition with CHO-K1 of 96%. At D(2) dopamine receptor [7], the fold change (FC) worked out at 35.

These data come from ChEMBL document CHEMBL4342460, “1-(2'-Bromobenzyl)-6,7-dihydroxy-N-methyl-tetrahydroisoquinoline and 1,2-Demethyl-nuciferine as Agonists in Human D2 Dopamine Receptors” (J Nat Prod, 2020).
